Here are results for 14 compounds from PubChem BioAssay.

Active and inactive are the calls of the source.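 How the source made its calls, unless noted: active means fluorescence slope after compound addition differing from the mean of all tested samples at 99.7% confidence, mostly higher but some lower; inactive means the rest.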

Experiment [1] can be described thus: inhibitors of TNFa-induced NFkB p65 translocation, primary screen, imaging, HUVEC, MLSMR starter and 10KST1 sets (AID 438;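 active means inhibition above 20% together with a positive visual image hit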;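 further: compound added about 3h40 before a 20 min TNFalpha stimulation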;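 on inhibition: signal is the nuclear over cytoplasmic p65 intensity ratio per well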). Particulars: HUVEC TNFa-induced p65 nuclear translocation; cell count: measured here: nuclei count (cytotoxicity indicator), at 2.08 µM; inhibition: at 2 µM, stronger effect = higher value, 0% TNFa-plus-vehicle, 100% no-TNFa wells.
Experiment [2] in a line: inhibitors of mutant huntingtin aggregation, primary screen, imaging, exon1htt(103Q)mCFP cells, high-content imaging (AID 483;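 active means visual image review flags a hit and inhibition of aggregation exceeds 20%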;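 further: compound exposure lasted 3 days before fixation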;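 on nuclei count: percent of the per-plate median nuclei count of sample wells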). Particulars: exon1htt(103Q)mCFP cell line, aggregate imaging, at 2 µM; inhibition of aggregation: stronger effect = higher value; nuclei count: measured here: cell count, toxicity.
Experiment [3] can be described thus: inhibitors of E-selectin induction by TNFa, primary screen, imaging, HUVEC, immunofluorescence, MLSMR starter and 10KST1 sets (AID 487;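 active means visually confirmed hit in the image check and inhibition above 20%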;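 on inhibition: signal is fraction of cell area covered by stained E-selectin grains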;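 on nuclei count: 100% = median nuclei count of all wells on the same plate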). Particulars: HUVEC TNFalpha-induced E-selectin immunofluorescence imaging, at 2 µM; inhibition: stronger effect = higher value; nuclei count: measured here: cell number, toxicity.
The target in experiment [4] is Voltage-gated potassium channel subunit beta-2 (Rattus norvegicus) (UniProt P62483). The experiment can be described thus: KvBeta enzyme negative modulators, primary screen, biochemical, NADPH fluorescence (AID 622;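 active means fluorescence slope higher than the sample average by over 3 SD, cut at about -0.22 in these data, passing the limit was not always enough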;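 further: slope of raw intensity against log time taken from 70 to 1610 s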). The following applies: recombinant KvBeta, 4-cyanobenzaldehyde reduction, at 10 µM, stronger effect = higher value.
Voltage-gated potassium channel subunit beta-2 (Rattus norvegicus), sequence (P62483 whole entry, looked up): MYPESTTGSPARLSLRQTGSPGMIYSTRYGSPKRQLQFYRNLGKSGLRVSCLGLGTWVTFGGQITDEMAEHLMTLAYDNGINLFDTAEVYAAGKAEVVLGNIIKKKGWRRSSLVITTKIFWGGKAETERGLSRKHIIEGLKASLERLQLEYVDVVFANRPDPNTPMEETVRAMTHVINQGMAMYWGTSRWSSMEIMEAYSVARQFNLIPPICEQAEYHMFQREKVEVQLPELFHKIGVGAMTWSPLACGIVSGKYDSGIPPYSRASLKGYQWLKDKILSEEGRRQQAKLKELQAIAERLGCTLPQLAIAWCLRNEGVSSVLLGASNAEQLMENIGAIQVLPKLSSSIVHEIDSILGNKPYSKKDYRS
Experiment [5] shares this target. Kind of experiment: KvBeta positive modulators, primary screen, biochemical, NADPH fluorescence (AID 623;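 active means NADPH fluorescence slope more negative than the mean of all samples by about 3 SD, 99.7% confidence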;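 further: fluorescence intensity change per second fitted from 20 to 320 s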). The following applies: Recombinant KvBeta, NADPH fluorescence decrease slope, 10 min; at 10 µM; stronger effect = lower value.
The target in experiment [6] is Muscarinic acetylcholine receptor M4 (Homo sapiens) (UniProt P08173). Kind of experiment: compounds altering M4/GIRK thallium flux, either direction, primary screen, M4 allosteric agonist project, cell-based, HEK293 M4/GIRK, BTC-AM (AID 625).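 Further: thallium influx through GIRK channels coupled to M4 in HEK293 cells with BTC-AM dye.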 Particulars: at 10 µM, actives lie on both sides. In a few lines: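 Material: M4/GIRK1/GIRK2 stable HEK293 cell line. Medium: pH 7.3 thallium assay buffer. Dosing: single compound concentration, 10 µM final. Schedule: 1 h dye loading, 2 min kinetic read. Measured by: kinetic fluorescence with BTC-AM dye. Read-out: post-addition slope, 15–24 s, of baseline-normalized fluorescence. Benchmarks: carbachol and DMSO controls.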
Muscarinic acetylcholine receptor M4 (Homo sapiens), sequence (P08173 whole entry, looked up): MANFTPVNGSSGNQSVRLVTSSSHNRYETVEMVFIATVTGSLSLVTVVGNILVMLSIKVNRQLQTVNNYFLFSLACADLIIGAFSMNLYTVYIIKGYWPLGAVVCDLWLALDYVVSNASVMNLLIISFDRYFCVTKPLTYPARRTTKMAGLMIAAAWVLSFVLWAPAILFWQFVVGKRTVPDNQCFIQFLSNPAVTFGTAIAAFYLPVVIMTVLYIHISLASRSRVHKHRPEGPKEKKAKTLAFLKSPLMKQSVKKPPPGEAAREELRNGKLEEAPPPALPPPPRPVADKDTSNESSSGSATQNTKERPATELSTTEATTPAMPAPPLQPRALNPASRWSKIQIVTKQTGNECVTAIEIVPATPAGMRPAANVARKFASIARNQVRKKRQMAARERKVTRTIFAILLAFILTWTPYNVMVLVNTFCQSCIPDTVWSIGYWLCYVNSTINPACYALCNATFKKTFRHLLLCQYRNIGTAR

A short description of experiment [7]: inhibitors of Sendai virus-induced IRF3 signaling, primary screen, TLR/RLR signaling modifier project, cell-based, Sendai virus stimulus, luciferase, 10K MLSCN set (AID 602276;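 active means inhibition at or above 50% at 10 µM; inactive means inhibition below 50%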;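 further: firefly luciferase from ISG56 promoter only with Renilla not read in this screen; 0% = Sendai virus plus DMSO and 100% = medium plus DMSO without virus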). The following applies: HEK293 RL24 IRF3 luciferase reporter, at 10 µM, stronger effect = higher value.
The nature of experiment [8]: inhibitors of poly I:C-induced TLR3 signaling, primary screen, cell-based, poly I:C stimulus, luciferase, 10K MLSCN set (AID 602277;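 active means inhibition of the reporter signal at or above 50%; inactive means inhibition below 50%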). Particulars: HEK293-TLR3 RL24 IRF3 luciferase reporter, at 10 µM, stronger effect = higher value. On the technique in general: Reporter assays use an easily measured gene product as a stand-in for the process of interest.

For orientation: inhibition means the change of the read-out against control, counted positive when it falls. Regarding `Cc1ccc(NC(=O)Cn2cccc2)cc1Cl`, in experiment [1], the cell count came out at 655. Besides, the inhibition in experiment [1] is -12.9% (inactive); in experiment [3] it was -4.1% (inactive); in experiment [7] it was 8.59% (inactive); in experiment [8] it was -12.8% (inactive). In addition, the inhibition of aggregation in experiment [2] was 7% (inactive). The nuclei count in experiment [2] worked out at 115%; in experiment [3] it was 103%. Also, the fluorescence slope in experiment [4] was -0.324 (inactive); in experiment [6], 0.00925 (inactive). Also, in experiment [5], the NADPH fluorescence slope is -5.7e-05 (inactive).
On to `CCCCN(CCCC)C(=O)CN(C)S(=O)(=O)c1ccc2c(c1)n(C)c(=O)c(=O)n2C`, for which the cell count in experiment [1] was determined as 354. Further, the inhibition was -5.1% (inactive) in experiment [1], -75.3% (inactive) in experiment [3], 11.1% (inactive) in experiment [7] and 22.5% (inactive) in experiment [8]. Moreover, the inhibition of aggregation in experiment [2] was -10.5% (inactive). The values for the nuclei count in experiment [2] and in experiment [3] were 88.3% and 121%, respectively. Also, the fluorescence slope was -0.466 (inactive) in experiment [4] and 0.00642 (inactive) in experiment [6]. Besides, in experiment [5], the NADPH fluorescence slope is -4.4e-06 (inactive).
On to `Cc1cc(=O)oc2cc(OCC(=O)OCc3nnc(-c4ccccc4)o3)ccc12`, for which the cell count in experiment [1] was found to be 527. The inhibition in experiment [1] is -7.7% (inactive); in experiment [3], -10.9% (inactive); in experiment [7] it was 6.17% (inactive); in experiment [8], 7.89% (inactive). The inhibition of aggregation in experiment [2] was 5.8% (inactive). Further, the figures for the nuclei count in experiment [2] and in experiment [3] were 123% and 121%, respectively. The fluorescence slope was -0.399 (inactive) in experiment [4] and 0.00584 (inactive) in experiment [6]. Also, the NADPH fluorescence slope in experiment [5] was 2.8e-05 (inactive).
Turning to `CC1(C)NC(=O)N(CCCOc2ccc(Br)cc2Cl)C1=O`, in experiment [1], the cell count is 278. Also, the inhibition is -10% (inactive) in experiment [1], -4.9% (inactive) in experiment [3], -28.8% (inactive) in experiment [7] and -113% (inactive) in experiment [8]. Moreover, the inhibition of aggregation in experiment [2] was -8.8% (inactive). Also, the nuclei count in experiment [2] is 110%; in experiment [3], 119%. In addition, the fluorescence slope in experiment [4] was -0.458 (inactive); in experiment [6] it was 0.00559 (inactive). Moreover, in experiment [5], the NADPH fluorescence slope was -2.9e-06 (inactive).
With `c1ccc(-c2nnc(CN3CCC4(CC3)OCCO4)o2)cc1`, the cell count in experiment [1] was 407. Besides, the inhibition in experiment [1] was -6.8% (inactive); in experiment [3] it was -27% (inactive); in experiment [7], 8.62% (inactive); in experiment [8], 10.2% (inactive). Moreover, the inhibition of aggregation in experiment [2] is 15.2% (inactive). Besides, the nuclei count in experiment [2] was determined as 70.5%; in experiment [3], 118%. Besides, the fluorescence slope in experiment [4] is -0.596 (inactive); in experiment [6] it was 0.0059 (inactive). Further, the NADPH fluorescence slope in experiment [5] was 1.6e-05 (inactive).
Turning to `COCCCn1c2nc3ccccc3nc2c2c(=O)n(-c3ccccc3OC)cnc21`, in experiment [1], the cell count is 334. Moreover, the inhibition in experiment [1] is 6.3% (inactive); in experiment [3], 16.9% (inactive); in experiment [7], -1.7% (inactive); in experiment [8], -9.3% (inactive). The inhibition of aggregation in experiment [2] was -5.4% (inactive). In addition, the figures for the nuclei count in experiment [2] and in experiment [3] were 98.2% and 102%, respectively. Moreover, the values for the fluorescence slope in experiment [4] and in experiment [6] were -0.457 (inactive) and 0.0045 (inactive), respectively. Moreover, the NADPH fluorescence slope in experiment [5] was 4.9e-05 (inactive).
Take `O=C1CC(N2CCOCC2)C(=O)N1c1ccc2c(c1)OCO2` (centres undefined): the cell count in experiment [1] worked out at 459. Besides, the inhibition in experiment [1] is 7.5% (inactive); in experiment [3], -175% (inactive); in experiment [7] it was 4.21% (inactive); in experiment [8], 10.1% (inactive). In experiment [2], the inhibition of aggregation is -9.9% (inactive). Also, the nuclei count amounted to 105% in experiment [2] and 120% in experiment [3]. Also, the fluorescence slope is -0.574 (inactive) in experiment [4] and 0.00505 (inactive) in experiment [6]. Also, in experiment [5], the NADPH fluorescence slope was -3.1e-05 (inactive).
As to `CC(=O)NCCn1c(SCC(=O)NCC2CCCO2)nc2ccccc2c1=O` (centres undefined), the cell count in experiment [1] came to 515. In addition, the inhibition is -8.5% (inactive) in experiment [1], 21.7% (inactive) in experiment [3], 3.29% (inactive) in experiment [7] and 12.9% (inactive) in experiment [8]. Moreover, in experiment [2], the inhibition of aggregation was 4.3% (inactive). Moreover, the results for the nuclei count in experiment [2] and in experiment [3] were 110% and 103%, respectively. In addition, the fluorescence slope was -0.471 (inactive) in experiment [4] and 0.00516 (inactive) in experiment [6]. Further, the NADPH fluorescence slope in experiment [5] was 5.6e-05 (inactive).
Take `COc1ccc(-c2cn3c(C)c(C(=O)Nc4cc(NC(C)=O)ccc4OC)sc3n2)cc1`: the cell count in experiment [1] came to 693. Also, the inhibition in experiment [1] was 7.3% (inactive); in experiment [3] it was -116% (inactive); in experiment [7], 42.7% (inactive); in experiment [8], 26.4% (inactive). Also, in experiment [2], the inhibition of aggregation is -40.3% (inactive). The nuclei count in experiment [2] was 59%; in experiment [3], 118%. Further, the fluorescence slope is -0.166 (inactive) in experiment [4] and 0.00656 (inactive) in experiment [6]. In addition, the NADPH fluorescence slope in experiment [5] is -6.9e-06 (inactive).
Take `CCOCCCNC(=O)C1CCC(=O)N1CCc1ccccc1` (centres undefined): the cell count in experiment [1] was 237. In addition, the inhibition was 2.7% (inactive) in experiment [1], -20% (inactive) in experiment [3], 5.67% (inactive) in experiment [7] and 12.9% (inactive) in experiment [8]. Besides, in experiment [2], the inhibition of aggregation was 1.1% (inactive). Moreover, the values for the nuclei count in experiment [2] and in experiment [3] were 92.5% and 95.1%, respectively. The figures for the fluorescence slope in experiment [4] and in experiment [6] were -0.568 (inactive) and 0.00522 (inactive), respectively. The NADPH fluorescence slope in experiment [5] was -6.9e-06 (inactive).
As to `COc1cccc(-n2nnnc2SCC(=O)NCc2ccco2)c1`, the cell count in experiment [1] was determined as 423. Also, the inhibition in experiment [1] was -3.3% (inactive); in experiment [3] it was -44.9% (inactive); in experiment [7], 19.3% (inactive); in experiment [8], 21.4% (inactive). The inhibition of aggregation in experiment [2] is -7.7% (inactive). Besides, the nuclei count in experiment [2] stood at 94%; in experiment [3] it was 128%. Besides, the fluorescence slope in experiment [4] is -0.548 (inactive); in experiment [6], 0.00522 (inactive). In addition, in experiment [5], the NADPH fluorescence slope is -2.6e-05 (inactive).
With `O=C(NCc1cccnc1)c1cn(CCc2ccccc2)nn1`, the cell count in experiment [1] turned out to be 569. The inhibition is -0.4% (inactive) in experiment [1], -48.9% (inactive) in experiment [3], 10.9% (inactive) in experiment [7] and 16.6% (inactive) in experiment [8]. The inhibition of aggregation in experiment [2] is -18.3% (inactive). For the same compound, the nuclei count came to 98.8% in experiment [2] and 110% in experiment [3]. Moreover, the figures for the fluorescence slope in experiment [4] and in experiment [6] were -0.31 (inactive) and 0.0065 (inactive), respectively. The NADPH fluorescence slope in experiment [5] is -2.1e-05 (inactive).
Regarding `CCOC(=O)c1cc2sccc2n1CC(=O)Nc1ccc2c(c1)OCCO2`, the cell count in experiment [1] worked out at 513. Moreover, the inhibition was -14.9% (inactive) in experiment [1], 12.2% (inactive) in experiment [3], -5.94% (inactive) in experiment [7] and -4.31% (inactive) in experiment [8]. Moreover, the inhibition of aggregation in experiment [2] was -25.9% (inactive). The nuclei count was found to be 108% in experiment [2] and 117% in experiment [3]. Moreover, the fluorescence slope in experiment [4] is -0.61 (inactive); in experiment [6], 0.00667 (inactive). Moreover, the NADPH fluorescence slope in experiment [5] was 4.2e-06 (inactive).
Regarding `O=C(Nc1cccnc1N1CCOCC1)c1ccco1`, the cell count in experiment [1] is 579. For the same compound, the inhibition was -0.3% (inactive) in experiment [1], -56.6% (inactive) in experiment [3], 10.9% (inactive) in experiment [7] and 10.7% (inactive) in experiment [8]. For the same compound, in experiment [2], the inhibition of aggregation is 4.6% (inactive). The nuclei count in experiment [2] came out at 104%; in experiment [3], 109%. Moreover, the fluorescence slope is -0.221 (inactive) in experiment [4] and 0.00549 (inactive) in experiment [6]. The NADPH fluorescence slope in experiment [5] is -1.1e-05 (inactive).
